This note sets out measurements from ChEMBL document CHEMBL1687863, “Terpenoids and norlignans from Metasequoia glyptostroboides” (J Nat Prod, 2011).

In this assay the test system is HL-60. In words: Cytotoxicity against human HL60 cells after 48 hrs by MTT assay. Format: functional, cell-based. Conditions: HL-60, 48 h. Put shortly:
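Cells seeded 12 h before treatment, then exposed continuously to a range of compound concentrations for 48 h. MTT added for a further 4 h, followed by 20% SDS and 12 h at room temperature. OD read at 595 nm; IC50 calculated by the Reed and Muench method.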
In general terms: Formazan colour is commonly taken as a measure of viable cells.

A value given as a limit tells only on which side of the number the result lay.

A word on the IC50: it is the midpoint of a concentration-inhibition curve.

As to `COc1cc(/C=C/[C@@H](c2ccc(O)c(OC)c2)[C@H](O)CO)ccc1O` [METASEQUIRIN D], the half-inhibitory concentration (IC50) is more than 40 µM.

`C=C1CC[C@H]2[C@](C)(O)[C@H](C)CC[C@]2(C)[C@H]1CC/C(C)=C/C(=O)O` [METASEQUOIC ACID C] gave an IC50 of more than 40 µM.

Consider `COc1ccc([C@H]2[C@@H]([C@H](OC(=O)[C@](OC)(c3ccccc3)C(F)(F)F)c3ccc(OC)c(OC)c3)OC[C@H]2OC(=O)[C@](OC)(c2ccccc2)C(F)(F)F)cc1`, for which the half-maximal inhibitory concentration (IC50) is more than 40 µM.

Turning to `C=C(C)C(CC)CC[C@@H](C)[C@H]1CC[C@@]2(C)[C@@H]3CC[C@@H](C(C)(C)O)[C@@]4(CCC(=O)O)C[C@@]34CC[C@]12C` (some centres not stated) [METASEGLYPTORIN A], the 50% inhibitory concentration (IC50) is more than 40 µM.

For `COc1cc([C@@H](O)[C@H]2OC[C@@H](O)[C@H]2c2ccc(O)cc2)ccc1O` [METASEQUIRIN F], the half-inhibitory concentration (IC50) was more than 40 µM.

`COc1ccc([C@H]2[C@@H]([C@H](O)c3ccc(OC)c(OC)c3)OC[C@H]2O)cc1` displayed an IC50 of more than 40 µM.

Consider `COc1cc([C@H]2[C@@H]([C@H](O)c3ccc(O)c(OC)c3)OC[C@H]2O)ccc1O` [METASEQUIRIN E], for which the IC50 was more than 40 µM.

As to `COc1ccc([C@H]2[C@@H]([C@H](OC(=O)[C@@](OC)(c3ccccc3)C(F)(F)F)c3ccc(OC)c(OC)c3)OC[C@H]2OC(=O)[C@@](OC)(c2ccccc2)C(F)(F)F)cc1`, the concentration for half-maximal inhibition (IC50) is more than 40 µM.

As for `C=C[C@]1(C)CC2=C(C[C@@H]1O)[C@@]1(C)CCC[C@@](C)(C(=O)O)[C@@H]1CC2`, the IC50 is more than 40 µM.

In turn, `C=CC(=C)CC[C@@H]1[C@@]2(C)CCC[C@](C)(COC(=O)/C=C/c3ccc(O)cc3)[C@@H]2CC[C@@]1(C)O` came in with an IC50 of 14.3 µM.

Regarding `OC[C@@H](O)[C@@H](/C=C/c1ccc(O)cc1)c1ccc(O)c(O)c1` [SEQUIRIN C], the IC50 was 5.5 µM.

On to `C=C1C=C[C@@H](C(C)C)[C@]12CC=C(C(=O)O)CC2`, for which the IC50 was more than 40 µM.
